Key:
Format in all cases: functional
[1] = Selectivity ratio of GI50 for human KB cells to GI50 for multidrug-resistant P-gp expressing human KBVIN cells
In short: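 Ratio of GI50 in parental KB to GI50 in P-gp-overexpressing KB-VIN. […] KB-VIN cells were grown 7–10 days without vincristine before the assay.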

[2] = Antiproliferative activity against multidrug-resistant P-gp expressing human KBVIN cells by sulforhodamine B assay
In short: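 Vincristine-resistant KB subline kept in 100 nM vincristine, then grown 7–10 days without it before testing. RPMI 1640 with 10% FBS, 37 °C, 5% CO2. 3–5 × 10³ cells/well exposed 72 h to a concentration series, paclitaxel as assay control. SRB staining after TCA fixation, A515 read. GI50 is the 50% absorbance reduction versus untreated cells; three or more experiments.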

[3] = system: A549; experiment: Antiproliferative activity against human A549 cells by sulforhodamine B assay
In short: (§1)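 Cells in RPMI 1640 (25 mM HEPES, 2 mM L-glutamine, 10% heat-inactivated FBS, antibiotics) at 37 °C, 5% CO2. Seeded at 3–5 × 10³/well with graded concentrations, paclitaxel as assay control, for 72 h. TCA-fixed, stained with 0.04% SRB, dye dissolved in 10 mM Tris, A515 read. GI50 is the concentration halving absorbance versus untreated cells; three or more experiments.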

[4] = system: KB; experiment: Antiproliferative activity against human KB cells by sulforhodamine B assay; in short: as §1
[5] = system: DU-145; experiment: Antiproliferative activity against human DU145 cells by sulforhodamine B assay; in short: as §1

Structure (SMILES): C=C1[C@H]2C[C@@H]3C4N5C[C@]6(C)CCC[C@@]47[C@@H]6[C@@]5(O)C[C@]3([C@@H]1OC(=O)CC)[C@H]7[C@H]2O
- RatioGI50 [1]: >20
- GI50 [2]: > 20 µM
- GI50 [3]: > 20 µM
- GI50 [4]: > 20 µM
- GI50 [5]: > 20 µM

Structure (SMILES): CCN1C[C@]2(COC)[C@H](O)C[C@H](O)[C@]34C1[C@@](O)([C@@H](O)[C@H]23)[C@@]1(O)C[C@H](OC)[C@H]2C[C@@H]4[C@@H]1[C@H]2O
- RatioGI50 [1]: >20
- GI50 [2]: > 20 µM
- GI50 [3]: > 20 µM
- GI50 [4]: > 20 µM
- GI50 [5]: > 20 µM

Structure (SMILES): C=C1[C@H]2C[C@@H]3C4N5C[C@]6(C)CCC[C@@]47[C@@H]6[C@@]5(O)C[C@]3([C@@H]1OC(=O)/C=C/c1ccccc1)[C@H]7[C@H]2O
- RatioGI50 [1]: >20
- GI50 [2]: > 20 µM
- GI50 [3]: > 20 µM
- GI50 [4]: > 20 µM
- GI50 [5]: > 20 µM

Structure (SMILES): CCN1C[C@]2(COC)CC[C@H](OC(=O)c3ccc([N+](=O)[O-])cc3)[C@]34C1[C@@](O)([C@@H](OC)[C@H]23)[C@@]1(O)C[C@H](OC)[C@H]2C[C@@H]4[C@@H]1[C@H]2OC(=O)c1ccc([N+](=O)[O-])cc1
- RatioGI50 [1]: >20
- GI50 [2]: > 20 µM
- GI50 [3]: > 20 µM
- GI50 [4]: > 20 µM
- GI50 [5]: > 20 µM

Structure (SMILES): C=C1[C@H]2C[C@@H]3C4N5C[C@]6(C)CCC[C@@]47[C@@H]6[C@@]5(O)C[C@]3([C@@H]1O)[C@H]7[C@H]2OC(=O)C(C)(C)C
- RatioGI50 [1]: >20
- GI50 [2]: > 20 µM
- GI50 [3]: > 20 µM
- GI50 [4]: > 20 µM
- GI50 [5]: > 20 µM

Structure (SMILES): C=C1[C@H]2C[C@@H]3C4N5C[C@]6(C)CCC[C@@]47[C@@H]6[C@@]5(O)C[C@]3([C@@H]1OC(=O)c1ccc([N+](=O)[O-])cc1)[C@H]7[C@H]2O
- RatioGI50 [1]: >20
- GI50 [2]: > 20 µM
- GI50 [3]: > 20 µM
- GI50 [4]: > 20 µM
- GI50 [5]: > 20 µM

Structure (SMILES): C=C1[C@H]2C[C@H]3C4N5C[C@]6(C)CCC[C@]47[C@H]([C@H]2O)C3(C[C@]5(OC(=O)c2ccccc2)[C@H]67)[C@@H]1O
- RatioGI50 [1]: >20
- GI50 [2]: > 20 µM
- GI50 [3]: > 20 µM
- GI50 [4]: > 20 µM
- GI50 [5]: > 20 µM

Structure (SMILES): C=C1[C@H]2C[C@@H]3C4N5C[C@]6(C)CCC[C@@]47[C@@H]6[C@@H]5C[C@]3([C@@H]1OC(=O)c1ccc(F)cc1)[C@H]7[C@H]2O
- RatioGI50 [1]: >20
- GI50 [2]: > 20 µM
- GI50 [3]: > 20 µM
- GI50 [4]: > 20 µM
- GI50 [5]: > 20 µM

Structure (SMILES): CCN1C2OC3CCC2(COC)[C@H]2[C@H](OC)[C@]4(O)C1[C@@]32[C@@H]1C[C@H]2[C@H](O)[C@@H]1[C@]4(O)C[C@@H]2OC
- RatioGI50 [1]: >20
- GI50 [2]: > 20 µM
- GI50 [3]: > 20 µM
- GI50 [4]: > 20 µM
- GI50 [5]: > 20 µM

Structure (SMILES): C=C1[C@H]2C[C@H]3C4N5C[C@]6(C)CCC[C@]47[C@H]([C@H]2O)C3(CC5[C@H]67)[C@@H]1O [KOBUSINE]
- RatioGI50 [1]: >20
- GI50 [2]: > 20 µM
- GI50 [3]: > 20 µM
- GI50 [4]: > 20 µM
- GI50 [5]: > 20 µM

Structure (SMILES): C=C1[C@H]2C[C@@H]3C4N5C[C@]6(C)CCC[C@@]47[C@@H]6[C@@]5(O)C[C@]3([C@@H]1OC(=O)c1cccc([N+](=O)[O-])c1)[C@H]7[C@H]2OC(=O)c1cccc([N+](=O)[O-])c1
- RatioGI50 [1]: 0.99
- GI50 [2]: 5.6 µM
- GI50 [3]: 5 µM
- GI50 [4]: 5.6 µM
- GI50 [5]: 5.2 µM

Structure (SMILES): C=C1[C@H]2C[C@@H]3C4N5C[C@]6(C)CCC[C@@]47[C@@H]6[C@@H]5C[C@]3([C@@H]1O)[C@H]7[C@H]2OC(=O)c1cccnc1
- RatioGI50 [1]: >20
- GI50 [2]: > 20 µM
- GI50 [3]: > 20 µM
- GI50 [4]: > 20 µM
- GI50 [5]: > 20 µM

Structure (SMILES): COC[C@@]12CC[C@H](OC)[C@]34C(C([C@H](OC)[C@H]13)[C@]1(OC(C)=O)[C@H]3[C@@H](OC(=O)c5ccccc5)[C@](O)(C[C@H]34)[C@@H](OC)[C@@H]1O)N(C)C2 [HYPACONITINE]
- RatioGI50 [1]: >20
- GI50 [2]: > 20 µM
- GI50 [3]: > 20 µM
- GI50 [4]: > 20 µM
- GI50 [5]: > 20 µM

Structure (SMILES): C=C1[C@H]2C[C@@H]3C4N5C[C@]6(C)CCC[C@@]47[C@@H]6[C@@H]5C[C@]3([C@@H]1OC(=O)c1ccccc1)[C@H]7[C@H]2OC(=O)c1ccccc1
- RatioGI50 [1]: 0.8
- GI50 [2]: 7.5 µM
- GI50 [3]: 8.4 µM
- GI50 [4]: 6 µM
- GI50 [5]: 9.3 µM

Structure (SMILES): C=C1[C@H]2C[C@H]3C4N5C[C@]6(C)CCC[C@]47[C@H]([C@H]2O)C3(C[C@]5(OC(=O)c2ccc(OC)cc2)[C@H]67)[C@@H]1O
- RatioGI50 [1]: >20
- GI50 [2]: > 20 µM
- GI50 [3]: > 20 µM
- GI50 [4]: > 20 µM
- GI50 [5]: > 20 µM

Structure (SMILES): CCN1C[C@]2(COC(=O)c3ccccc3N)CC[C@H](OC)[C@]34C1[C@@](O)([C@@H](OC)[C@H]23)[C@@]1(O)C[C@H](OC)[C@H]2C[C@@H]4[C@@H]1[C@H]2OC(C)=O
- RatioGI50 [1]: >20
- GI50 [2]: > 20 µM
- GI50 [3]: > 20 µM
- GI50 [4]: > 20 µM
- GI50 [5]: > 20 µM

Structure (SMILES): C=C1[C@H]2C[C@@H]3C4N5C[C@]6(C)CCC[C@@]47[C@@H]6[C@@]5(OC(=O)c4ccc([N+](=O)[O-])cc4)C[C@]3([C@@H]1OC(=O)c1ccc([N+](=O)[O-])cc1)[C@H]7[C@H]2O
- RatioGI50 [1]: >20
- GI50 [2]: > 20 µM
- GI50 [3]: > 20 µM
- GI50 [4]: > 20 µM
- GI50 [5]: > 20 µM

Structure (SMILES): CCN1C[C@]2(COC)[C@H](O)C[C@H](O)[C@]34C1[C@@](O)([C@@H](OC)[C@H]23)[C@@]1(O)C[C@H](OC)[C@H]2C[C@@H]4[C@@H]1[C@H]2O
- RatioGI50 [1]: >20
- GI50 [2]: > 20 µM
- GI50 [3]: > 20 µM
- GI50 [4]: > 20 µM
- GI50 [5]: > 20 µM

Source: ChEMBL document CHEMBL3400028, “Evaluation of Aconitum diterpenoid alkaloids as antiproliferative agents” (2015)
